Values after ≈ are worked out from the molar mass of the structure shown. Blank lines part the entries; values can stand above or below the molecule they belong to. Peptide text beside a SMILES is read from it.
Assays:
Escherichia coli = assay: Compound tested for in vitro susceptibility against ATCC strain 25922 of Escherichia coli; assay type: functional; settings: ATCC25922
In short: (§1)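 Microbroth dilution in Tryptic Soy Broth; inoculum 5×10^5 CFU/mL; plates incubated at 37 °C for 18-20 h; value reported as minimal inhibitory concentration (µg/mL).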

Enterobacter cloacae [1] = assay: Compound tested for the antimicrobial activity against Enterobacter cloacae; assay type: functional; in short: as §1
Enterobacter cloacae [2] = assay: (§2) Compound tested for the antimicrobial activity against Enterobacter cloacae ROS; assay type: functional
In short: (§3)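 MIC by microbroth dilution in Tryptic Soy Broth; inoculum 5×10^5 CFU/mL; plates incubated 18-20 h at 37 °C; assay pH approximately 7.4.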

[3] = Hemolytic activity towards human erythrocytes is evaluated for magainin 2 at peptide concentration of 100 µg/mL; assay type: functional
In short: (§4)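 Washed human erythrocytes from healthy volunteers (3 mL packed cells, PBS pH 7.4 washes, diluted to 20 mL) exposed to peptide in PBS at 25-200 µg/mL, 30 min at 37 °C; supernatant absorbance at 576 nm after centrifugation; 0.1% Triton X-100 taken as 100% hemolysis; duplicates.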

[4] = Hemolytic activity towards human erythrocytes is evaluated for magainin 2 at peptide concentration of 200 µg/mL; assay type: functional; in short: as §4
[5] = Hemolytic activity towards human erythrocytes is evaluated for magainin 2 at peptide concentration of 25 ug/mL; assay type: functional; in short: as §4
[6] = Hemolytic activity towards human erythrocytes is evaluated for magainin 2 at peptide concentration of 50 µg/mL; assay type: functional; in short: as §4
Klebsiella pneumoniae = assay: Compound tested for the antimicrobial activity against Klebsiella pneumoniae; assay type: functional; in short: as §3
Proteus mirabilis = assay: Compound tested for the antimicrobial activity against Proteus mirabilis; assay type: functional; in short: as §1
Pseudomonas aeruginosa [7] = assay: Compound tested for in vitro susceptibility against ATCC strain 27853 of Pseudomonas aeruginosa; assay type: functional; settings: ATCC 27853; in short: as §1
[8] = test system: Salmonella enterica subsp. enterica serovar Anatum; assay: Compound tested for the antimicrobial activity against S. a natum; assay type: functional, salmoneila anatum; in short: as §1
Staphylococcus aureus [9] = assay: Compound tested for in vitro susceptibility against ATCC strain 29213 of Staphylococcus aureus; assay type: functional; in short: as §1
Shigella flexneri = assay: Compound tested for the antimicrobial activity against Shigella flexneri; assay type: functional; in short: as §3
[10] = test system: Acinetobacter calcoaceticus subsp. anitratus; assay: (§5) Compound tested for the antimicrobial activity against Acinetobacter anitratus; assay type: functional, aeinetobacter anitrotap; in short: as §3
[11] = test system: Acinetobacter calcoaceticus subsp. anitratus; assay: as §5; assay type: functional; in short: as §3
Enterobacter cloacae [12] = assay: as §2; assay type: functional, enterobacter cloacaeros; in short: as §3
Pseudomonas aeruginosa [13] = assay: Compound tested for the antimicrobial activity against Pseudomonas aeruginosa strain 8; assay type: functional; in short: as §1
Pseudomonas aeruginosa [14] = assay: Compound tested for the antimicrobial activity against Pseudomonas aeruginosa strain 9; assay type: functional; in short: as §1
Pseudomonas aeruginosa [15] = assay: Compound tested for the antimicrobial activity against Pseudomonas aeruginosa strain ATCC 25916; assay type: functional; in short: as §1
Pseudomonas aeruginosa [16] = assay: Compound tested for the antimicrobial activity against Pseudomonas aeruginosa strain 1; assay type: functional; in short: as §1
Pseudomonas aeruginosa [17] = assay: Compound tested for the antimicrobial activity against Pseudomonas aeruginosa strain 10; assay type: functional; in short: as §1
Pseudomonas aeruginosa [18] = assay: Compound tested for the antimicrobial activity against Pseudomonas aeruginosa strain 11; assay type: functional; in short: as §1
Pseudomonas aeruginosa [19] = assay: Compound tested for the antimicrobial activity against Pseudomonas aeruginosa strain 2; assay type: functional; in short: as §1
Pseudomonas aeruginosa [20] = assay: Compound tested for the antimicrobial activity against Pseudomonas aeruginosa strain 3; assay type: functional; in short: as §1
Pseudomonas aeruginosa [21] = assay: Compound tested for the antimicrobial activity against Pseudomonas aeruginosa strain 4; assay type: functional; in short: as §1
Pseudomonas aeruginosa [22] = assay: Compound tested for the antimicrobial activity against Pseudomonas aeruginosa strain 5; assay type: functional; in short: as §1
Pseudomonas aeruginosa [23] = assay: Compound tested for the antimicrobial activity against Pseudomonas aeruginosa strain 6; assay type: functional; in short: as §1
Pseudomonas aeruginosa [24] = assay: Compound tested for the antimicrobial activity against Pseudomonas aeruginosa strain 7; assay type: functional; in short: as §1
Staphylococcus aureus [25] = assay: Compound tested for the activity against Staphylococcus aureus strain 4; assay type: functional; in short: as §1
Staphylococcus aureus [26] = assay: Compound tested for the activity against Staphylococcus aureus strain 5; assay type: functional; in short: as §1
Staphylococcus aureus [27] = assay: Compound tested for the activity against Staphylococcus aureus strain 6; assay type: functional; in short: as §1
Staphylococcus aureus [28] = assay: Compound tested for the activity against Staphylococcus aureus strain 7; assay type: functional; in short: as §1
Staphylococcus aureus [29] = assay: Compound tested for the activity against Staphylococcus aureus strain 8; assay type: functional; in short: as §1
Staphylococcus aureus [30] = assay: Compound tested for the activity against Staphylococcus aureus strain 9; assay type: functional; in short: as §1
Staphylococcus aureus [31] = assay: Compound tested for the activity against Staphylococcus aureus strain ATCC 28953; assay type: functional; in short: as §1
Staphylococcus aureus [32] = assay: Compound tested for the activity against Staphylococcus aureus strain 1; assay type: functional; in short: as §1
Staphylococcus aureus [33] = assay: Compound tested for the activity against Staphylococcus aureus strain 10; assay type: functional; in short: as §1
Staphylococcus aureus [34] = assay: Compound tested for the activity against Staphylococcus aureus strain 11; assay type: functional; in short: as §1
Staphylococcus aureus [35] = assay: Compound tested for the activity against Staphylococcus aureus strain 2; assay type: functional; in short: as §1
Staphylococcus aureus [36] = assay: Compound tested for the activity against Staphylococcus aureus strain 3; assay type: functional; in short: as §1

MIC (Escherichia coli): 25 µg/mL (≈ 10.5 µM)
MIC (Enterobacter cloacae [1]): < 0.39 µg/mL
MIC (Enterobacter cloacae [2]): 50 µg/mL (≈ 20.9 µM)
MIC (Klebsiella pneumoniae): > 100 µg/mL
MIC (Proteus mirabilis): > 100 µg/mL
MIC (Pseudomonas aeruginosa [7]): 12.5 µg/mL (≈ 5.23 µM)
MIC [8]: > 100 µg/mL
MIC (Staphylococcus aureus [9]): 50 µg/mL (≈ 20.9 µM)
MIC (Shigella flexneri): 12.5 µg/mL (≈ 5.23 µM)
MIC [10]: < 0.39 µg/mL
SMILES: CC(C)C[C@H](NC(=O)[C@H](Cc1c[nH]cn1)NC(=O)[C@H](CC(C)C)NC(=O)[C@H](Cc1c[nH]c2ccccc12)NC(=O)[C@H](Cc1c[nH]cn1)NC(=O)[C@H](Cc1c[nH]cn1)NC(=O)[C@H](C)NC(=O)[C@H](Cc1c[nH]c2ccccc12)NC(=O)[C@H](Cc1c[nH]cn1)NC(=O)[C@H](Cc1c[nH]cn1)NC(=O)[C@H](Cc1c[nH]c2ccccc12)NC(=O)[C@H](CC(C)C)NC(=O)[C@@H](N)Cc1c[nH]cn1)C(=O)N[C@@H](Cc1c[nH]c2ccccc12)C(=O)N[C@@H](Cc1c[nH]cn1)C(=O)N[C@@H](C)C(=O)N[C@@H](Cc1c[nH]c2ccccc12)C(=O)O (H-HLWHHWAHHWLHLWHAW-OH)
Hemolysis [3]: 0%
Hemolysis [4]: 0%
Hemolysis [5]: 0%
Hemolysis [6]: 0%

MIC (Escherichia coli): 200 µg/mL (≈ 91.5 µM)
MIC (Pseudomonas aeruginosa [7]): > 200 µg/mL
MIC (Staphylococcus aureus [9]): 200 µg/mL (≈ 91.5 µM)
SMILES: CC(C)C[C@H](NC(=O)[C@H](CCCCN)NC(=O)[C@H](CCCCN)NC(=O)[C@H](Cc1c[nH]c2ccccc12)NC(=O)[C@H](CCCCN)NC(=O)[C@H](CCCCN)NC(=O)[C@H](CCCCN)NC(=O)[C@H](C)NC(=O)[C@H](CCCCN)NC(=O)[C@H](CCCCN)NC(=O)[C@H](Cc1c[nH]c2ccccc12)NC(=O)[C@H](C)NC(=O)[C@@H](N)CCCCN)C(=O)N[C@@H](C)C(=O)N[C@@H](CCCCN)C(=O)N[C@@H](CCCCN)C(=O)N[C@@H](Cc1c[nH]c2ccccc12)C(=O)O (H-KAWKKAKKKWKKLAKKW-OH)

MIC (Escherichia coli): > 200 µg/mL
MIC (Pseudomonas aeruginosa [7]): > 200 µg/mL
MIC (Staphylococcus aureus [9]): > 200 µg/mL
SMILES: CC(C)C[C@H](NC(=O)[C@H](CCCCN)NC(=O)[C@H](CCCCN)NC(=O)[C@H](CC(C)C)NC(=O)[C@H](CC(C)C)NC(=O)[C@H](CCCCN)NC(=O)[C@H](CC(C)C)NC(=O)[C@H](CC(C)C)NC(=O)[C@H](CCCCN)NC(=O)[C@@H](N)CCCCN)C(=O)O (H-KKLLKLLKKL-OH)

MIC [11]: < 0.39 µg/mL
MIC (Escherichia coli): 25 µg/mL (≈ 18 µM)
MIC (Enterobacter cloacae [1]): < 0.39 µg/mL
MIC (Enterobacter cloacae [12]): 50 µg/mL (≈ 36.1 µM)
MIC (Klebsiella pneumoniae): > 100 µg/mL
MIC (Pseudomonas aeruginosa [13]): 50 µg/mL (≈ 36.1 µM)
MIC (Pseudomonas aeruginosa [14]): > 100 µg/mL
MIC (Pseudomonas aeruginosa [15]): 25 µg/mL (≈ 18 µM)
MIC (Proteus mirabilis): > 100 µg/mL
MIC (Pseudomonas aeruginosa [7]): 12.5 µg/mL (≈ 9.01 µM)
MIC (Pseudomonas aeruginosa [16]): 25 µg/mL (≈ 18 µM)
MIC (Pseudomonas aeruginosa [17]): 50 µg/mL (≈ 36.1 µM)
MIC (Pseudomonas aeruginosa [18]): 50 µg/mL (≈ 36.1 µM)
MIC (Pseudomonas aeruginosa [19]): 12.5 µg/mL (≈ 9.01 µM)
MIC (Pseudomonas aeruginosa [20]): 50 µg/mL (≈ 36.1 µM)
MIC (Pseudomonas aeruginosa [21]): 50 µg/mL (≈ 36.1 µM)
MIC (Pseudomonas aeruginosa [22]): 50 µg/mL (≈ 36.1 µM)
MIC (Pseudomonas aeruginosa [23]): > 100 µg/mL
MIC (Pseudomonas aeruginosa [24]): 50 µg/mL (≈ 36.1 µM)
MIC [8]: 12.5 µg/mL (≈ 9.01 µM)
MIC (Staphylococcus aureus [25]): > 100 µg/mL
MIC (Staphylococcus aureus [26]): > 100 µg/mL
MIC (Staphylococcus aureus [27]): > 100 µg/mL
MIC (Staphylococcus aureus [28]): > 100 µg/mL
MIC (Staphylococcus aureus [29]): > 100 µg/mL
MIC (Staphylococcus aureus [30]): > 100 µg/mL
MIC (Staphylococcus aureus [31]): > 100 µg/mL
MIC (Staphylococcus aureus [9]): 12.5 µg/mL (≈ 9.01 µM)
MIC (Shigella flexneri): < 0.39 µg/mL
MIC (Staphylococcus aureus [32]): > 100 µg/mL
MIC (Staphylococcus aureus [33]): > 100 µg/mL
MIC (Staphylococcus aureus [34]): > 100 µg/mL
MIC (Staphylococcus aureus [35]): > 100 µg/mL
MIC (Staphylococcus aureus [36]): > 100 µg/mL
SMILES: CC(C)C[C@H](NC(=O)[C@H](CCCCN)NC(=O)[C@H](CC(C)C)NC(=O)[C@H](Cc1c[nH]c2ccccc12)NC(=O)[C@H](CCCCN)NC(=O)[C@@H](N)CCCCN)C(=O)N[C@@H](Cc1c[nH]c2ccccc12)C(=O)N[C@@H](CCCCN)C(=O)N[C@@H](C)C(=O)N[C@@H](Cc1c[nH]c2ccccc12)C(=O)O (H-KKWLKLWKAW-OH)
